Results: ChEMBL document CHEMBL5678805, “Intermittent administration of MEK inhibitor GDC-0973 plus PI3K inhibitor GDC-0941 triggers robust apoptosis and tumor growth inhibition” (Cancer Res, 2012)
The source made the active and inactive calls. No cut-off for these calls is given here.

How the values were obtained:
DLD-1 = assay: Antitumor activity against human DLD-1 cells xenografted in mouse assessed as tumor growth inhibition at 10 mg/kg, po administered every third day for 21 days in presence of 4-(2-(1H-indazol-4-yl)-6-((4-(methylsulfonyl)piperazin-1-yl)methyl)thieno[3,2-d]pyrimidin-4-yl)morpholine; format: functional; conditions: DLD-1, 504 h, time 21 day, read-out: TGI
Outline: (§1)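 Human tumor xenografts in mice. Drugs given orally, as single agents or combined with the PI3K inhibitor. Schedules were daily (QD) or every third day (Q3D) over 21 days. Tumor volume was measured by caliper as (L×W×W)/2. %TGI = 100×[1 − AUC(treatment/d)/AUC(vehicle/d)] from fitted growth curves, with group means. Tumor lysates were immunoblotted for pS6.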

MX1 = assay: Antitumor activity against human MX1 cells harboring PTEN null mutation xenografted in mouse assessed as tumor growth inhibition at 5 mg/kg, po; format: functional; conditions: read-out: TGI
Outline: (§2)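 Human tumor xenografts in mice were dosed orally at the indicated mg/kg. Tumor volume was measured with calipers as (L×W×W)/2. %TGI = 100 × [1 − (AUC treatment/d)/(AUC vehicle/d)], using the area under the fitted tumor-growth curve per day for each dose group relative to vehicle.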

Hs 294T = assay: Antiproliferative activity against human Hs294T cells assessed reduction in cell viability incubated for 4 days in presence of 4-(2-(1H-indazol-4-yl)-6-((4-(methylsulfonyl)piperazin-1-yl)methyl)thieno[3,2-d]pyrimidin-4-yl)morpholine by celltiter-glo assay; format: functional; conditions: time 4 day
Outline: (§3)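 4-day CellTiter-Glo viability read-out on melanoma lines, cells exposed to increasing concentrations of each inhibitor alone and in combination.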

[1] = Antitumor activity against human A375.X1 cells xenografted in mouse assessed as tumor growth inhibition at 3 mg/kg, po administered once a day for 21 days in presence of 4-(2-(1H-indazol-4-yl)-6-((4-(methylsulfonyl)piperazin-1-yl)methyl)thieno[3,2-d]pyrimidin-4-yl)morpholine; format: functional; conditions: A375.X1, 504 h, time 21 day, read-out: TGI; outline: as §1
COLO-829 = assay: Antiproliferative activity against human COLO-829 cells assessed as reduction in cell viability incubated for 96 hrs in presence of 4-(2-(1H-indazol-4-yl)-6-((4-(methylsulfonyl)piperazin-1-yl)methyl)thieno[3,2-d]pyrimidin-4-yl)morpholine; format: functional, cell-based
A-375 = assay: Antitumor activity against human A-375 cells harboring BRAF V600E/CDKN2A E61 mutant xenografted in mouse assessed as tumor growth inhibition at 2.5 mg/kg, po; format: functional; conditions: A-375, read-out: TGI
Outline: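 Mice carrying human tumor xenografts dosed orally once daily for 21 consecutive days. Tumor volume measured by calipers as (L×W×W)/2. %TGI = 100×[1 − AUC(treatment/day)/AUC(vehicle/day)], using the area under the fitted growth curve relative to vehicle.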

SK-MEL-28 = assay: Antiproliferative activity against human SK-MEL-28 cells assessed reduction in cell viability incubated for 4 days in presence of 4-(2-(1H-indazol-4-yl)-6-((4-(methylsulfonyl)piperazin-1-yl)methyl)thieno[3,2-d]pyrimidin-4-yl)morpholine by celltiter-glo assay; format: functional; conditions: time 4 day; outline: as §3
MIA PaCa-2 = assay: Antitumor activity against human MIA PaCa-2 cells harboring KRAS G12C/NOTCH1 L2458V mutant xenografted in mouse assessed as tumor growth inhibition at 5 mg/kg, po; format: functional; conditions: read-out: TGI; outline: as §2
[2] = biological target: Proto-oncogene tyrosine-protein kinase Src (Homo sapiens, UniProt P12931); assay: Inhibition of SRC (unknown origin)
Chain of Proto-oncogene tyrosine-protein kinase Src (P12931 2-536 limits assumed): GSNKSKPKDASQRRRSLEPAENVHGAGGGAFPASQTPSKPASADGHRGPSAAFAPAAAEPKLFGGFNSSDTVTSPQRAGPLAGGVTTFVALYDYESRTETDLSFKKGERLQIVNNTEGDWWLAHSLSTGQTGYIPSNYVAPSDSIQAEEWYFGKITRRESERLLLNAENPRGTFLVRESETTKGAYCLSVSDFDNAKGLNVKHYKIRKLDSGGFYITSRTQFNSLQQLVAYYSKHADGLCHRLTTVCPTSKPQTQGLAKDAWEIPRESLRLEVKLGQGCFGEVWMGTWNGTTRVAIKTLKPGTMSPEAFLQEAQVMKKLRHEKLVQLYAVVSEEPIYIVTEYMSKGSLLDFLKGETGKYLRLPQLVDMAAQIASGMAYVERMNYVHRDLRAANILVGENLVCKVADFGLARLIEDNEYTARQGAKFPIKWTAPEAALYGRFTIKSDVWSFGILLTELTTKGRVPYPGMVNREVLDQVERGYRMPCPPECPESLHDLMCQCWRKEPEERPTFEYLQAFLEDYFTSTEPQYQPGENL

A375.X1 = assay: Antitumor activity against human A375.X1 cells xenografted in po dosed mouse assessed as reduction in ERK phosphorylation administered for 3 days and measured at 2 to 24 hrs by Western blot analysis; format: functional, organism-based; conditions: dose 1-10 mg/kg, time 74-96 hrs
Outline: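 A375.X1 xenograft mice were dosed orally at 1, 3, 5 or 10 mg/kg once daily for 3 days. Tumors were collected 2, 8 and 24 h after the last dose, pulverized frozen and resolved by 4–12% SDS-PAGE. p-ERK1/2 and t-ERK1/2 were measured by Western blot and quantified by band intensity, relative to vehicle-treated mice (0 h).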

[3] = biological target: RAC-alpha serine/threonine-protein kinase (Homo sapiens, UniProt P31749); assay: Inhibition of Akt1 (unknown origin)
Chain of RAC-alpha serine/threonine-protein kinase (P31749 whole entry): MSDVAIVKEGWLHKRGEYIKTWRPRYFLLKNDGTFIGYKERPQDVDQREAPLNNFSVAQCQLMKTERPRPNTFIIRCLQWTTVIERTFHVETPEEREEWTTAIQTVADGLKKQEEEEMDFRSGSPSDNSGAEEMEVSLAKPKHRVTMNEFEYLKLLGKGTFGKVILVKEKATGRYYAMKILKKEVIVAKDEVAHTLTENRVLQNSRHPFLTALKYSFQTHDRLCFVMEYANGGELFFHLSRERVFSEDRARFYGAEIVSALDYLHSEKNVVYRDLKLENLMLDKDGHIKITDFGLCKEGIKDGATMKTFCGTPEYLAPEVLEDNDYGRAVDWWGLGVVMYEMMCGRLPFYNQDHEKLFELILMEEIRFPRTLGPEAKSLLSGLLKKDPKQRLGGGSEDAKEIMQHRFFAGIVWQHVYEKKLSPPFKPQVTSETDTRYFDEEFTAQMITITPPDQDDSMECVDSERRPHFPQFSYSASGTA

[4] = biological target: Macrophage-stimulating protein receptor (Homo sapiens, UniProt Q04912); assay: Inhibition of RON (unknown origin)
Chain of Macrophage-stimulating protein receptor (Q04912 25-304 limits assumed): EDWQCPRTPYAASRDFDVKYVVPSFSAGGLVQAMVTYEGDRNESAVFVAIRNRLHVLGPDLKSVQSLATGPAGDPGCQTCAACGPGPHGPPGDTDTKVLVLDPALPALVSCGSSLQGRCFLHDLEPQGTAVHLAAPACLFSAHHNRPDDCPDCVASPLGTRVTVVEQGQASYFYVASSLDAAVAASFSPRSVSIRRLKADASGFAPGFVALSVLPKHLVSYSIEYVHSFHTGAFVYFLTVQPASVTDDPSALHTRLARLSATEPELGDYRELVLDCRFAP
Chain of Macrophage-stimulating protein receptor (Q04912 310-1400 limits assumed): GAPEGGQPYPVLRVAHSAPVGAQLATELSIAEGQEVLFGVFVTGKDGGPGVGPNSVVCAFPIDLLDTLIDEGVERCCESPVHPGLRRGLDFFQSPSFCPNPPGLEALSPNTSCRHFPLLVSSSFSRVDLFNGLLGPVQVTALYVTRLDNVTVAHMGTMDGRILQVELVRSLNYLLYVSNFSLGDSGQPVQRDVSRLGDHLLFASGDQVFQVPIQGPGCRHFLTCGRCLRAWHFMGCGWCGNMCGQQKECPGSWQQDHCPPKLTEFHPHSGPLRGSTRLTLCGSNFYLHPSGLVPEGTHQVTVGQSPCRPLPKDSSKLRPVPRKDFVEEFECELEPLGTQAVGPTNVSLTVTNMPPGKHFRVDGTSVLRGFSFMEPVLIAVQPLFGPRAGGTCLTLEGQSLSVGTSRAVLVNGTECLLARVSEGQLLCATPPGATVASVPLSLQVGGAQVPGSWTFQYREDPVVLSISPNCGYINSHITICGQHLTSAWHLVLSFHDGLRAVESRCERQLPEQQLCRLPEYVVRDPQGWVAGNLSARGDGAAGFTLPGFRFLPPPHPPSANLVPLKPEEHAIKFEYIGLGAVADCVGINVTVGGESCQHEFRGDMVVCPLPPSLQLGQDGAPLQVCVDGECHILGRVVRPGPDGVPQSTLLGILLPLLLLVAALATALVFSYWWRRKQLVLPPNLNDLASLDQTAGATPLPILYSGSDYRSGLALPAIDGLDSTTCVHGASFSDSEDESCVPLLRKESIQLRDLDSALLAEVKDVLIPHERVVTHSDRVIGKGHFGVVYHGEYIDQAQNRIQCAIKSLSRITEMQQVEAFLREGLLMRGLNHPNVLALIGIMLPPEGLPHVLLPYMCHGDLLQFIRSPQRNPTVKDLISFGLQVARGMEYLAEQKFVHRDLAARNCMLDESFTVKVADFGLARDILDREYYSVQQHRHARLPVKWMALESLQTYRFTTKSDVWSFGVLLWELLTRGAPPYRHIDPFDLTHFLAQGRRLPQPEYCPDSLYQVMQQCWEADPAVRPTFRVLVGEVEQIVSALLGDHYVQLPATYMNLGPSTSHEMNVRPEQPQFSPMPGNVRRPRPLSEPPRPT

[5] = biological target: Mitogen-activated protein kinase 14 (Homo sapiens, UniProt Q16539); assay: Inhibition of p38alpha (unknown origin)
Chain of Mitogen-activated protein kinase 14 (Q16539 whole entry): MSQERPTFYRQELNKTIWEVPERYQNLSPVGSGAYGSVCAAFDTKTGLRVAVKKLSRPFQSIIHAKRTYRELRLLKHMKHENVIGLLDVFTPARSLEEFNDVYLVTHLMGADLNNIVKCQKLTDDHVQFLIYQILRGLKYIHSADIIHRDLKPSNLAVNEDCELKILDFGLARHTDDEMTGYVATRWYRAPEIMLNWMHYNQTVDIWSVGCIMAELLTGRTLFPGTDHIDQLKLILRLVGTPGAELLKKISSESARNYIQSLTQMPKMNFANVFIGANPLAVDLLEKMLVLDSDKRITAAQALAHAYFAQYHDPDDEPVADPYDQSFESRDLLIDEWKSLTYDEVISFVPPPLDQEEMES

[6] = biological target: Mitogen-activated protein kinase kinase kinase 5 (Homo sapiens, UniProt Q99683); assay: Inhibition of ASK1 (unknown origin)
Chain of Mitogen-activated protein kinase kinase kinase 5 (Q99683 whole entry): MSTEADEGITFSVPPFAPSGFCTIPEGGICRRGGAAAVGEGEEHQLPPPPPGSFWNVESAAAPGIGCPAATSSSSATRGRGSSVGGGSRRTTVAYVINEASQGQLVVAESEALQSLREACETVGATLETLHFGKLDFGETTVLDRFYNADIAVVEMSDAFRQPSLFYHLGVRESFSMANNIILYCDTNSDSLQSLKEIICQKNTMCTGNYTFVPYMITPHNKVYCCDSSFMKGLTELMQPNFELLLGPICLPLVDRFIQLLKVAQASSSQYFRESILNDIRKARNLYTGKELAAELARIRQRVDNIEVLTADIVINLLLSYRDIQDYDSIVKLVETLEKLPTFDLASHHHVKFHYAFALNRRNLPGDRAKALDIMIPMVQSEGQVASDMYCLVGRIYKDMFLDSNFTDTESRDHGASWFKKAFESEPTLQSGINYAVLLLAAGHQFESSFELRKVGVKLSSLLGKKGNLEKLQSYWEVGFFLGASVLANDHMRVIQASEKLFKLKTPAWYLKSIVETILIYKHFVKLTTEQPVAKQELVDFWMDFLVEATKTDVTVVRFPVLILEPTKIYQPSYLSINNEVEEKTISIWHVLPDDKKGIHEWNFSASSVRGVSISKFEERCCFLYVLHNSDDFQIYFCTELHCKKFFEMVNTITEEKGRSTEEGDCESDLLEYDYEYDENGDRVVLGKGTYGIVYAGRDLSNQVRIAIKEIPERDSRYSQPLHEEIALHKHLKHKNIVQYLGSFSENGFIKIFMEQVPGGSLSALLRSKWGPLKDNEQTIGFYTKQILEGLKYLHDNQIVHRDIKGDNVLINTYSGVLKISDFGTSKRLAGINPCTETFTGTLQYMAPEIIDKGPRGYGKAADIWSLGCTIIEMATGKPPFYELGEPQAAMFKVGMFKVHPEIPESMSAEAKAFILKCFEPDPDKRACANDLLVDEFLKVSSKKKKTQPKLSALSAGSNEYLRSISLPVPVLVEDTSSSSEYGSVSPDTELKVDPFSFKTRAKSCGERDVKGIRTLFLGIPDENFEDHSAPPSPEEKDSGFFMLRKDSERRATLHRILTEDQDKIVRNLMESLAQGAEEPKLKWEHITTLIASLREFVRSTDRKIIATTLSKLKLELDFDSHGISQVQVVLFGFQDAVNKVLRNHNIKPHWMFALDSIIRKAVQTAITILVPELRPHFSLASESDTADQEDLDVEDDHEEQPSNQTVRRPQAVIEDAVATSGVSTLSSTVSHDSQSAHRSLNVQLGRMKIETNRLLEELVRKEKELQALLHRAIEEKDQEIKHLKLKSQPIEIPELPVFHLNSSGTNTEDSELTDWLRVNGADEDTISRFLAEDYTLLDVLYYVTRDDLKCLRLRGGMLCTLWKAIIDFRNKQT

NCI-H2122 [7] = assay: Antitumor activity against human NCI-H2122 cells xenografted in mouse assessed as tumor growth inhibition at 5 mg/kg, po administered once a day for 21 days in presence of 4-(2-(1H-indazol-4-yl)-6-((4-(methylsulfonyl)piperazin-1-yl)methyl)thieno[3,2-d]pyrimidin-4-yl)morpholine; format: functional; conditions: NCI-H2122, 504 h, time 21 day, read-out: TGI
Outline: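 Mice bearing NCI-H2122 xenografts were given MEK inhibitor, PI3K inhibitor, or both, orally once daily for 21 consecutive days at the doses labeled. Caliper tumor volumes were calculated as (L×W×W)/2. %TGI was derived from the AUC of the fitted growth curve per day relative to vehicle.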

NCI-H460 = assay: Antitumor activity against human NCI-H460 cells harboring KRAS Q61H/PIK3CA E545K/LKB1 Q37/CDKN2A mutant xenografted in mouse assessed as tumor growth inhibition at 5 mg/kg, po; format: functional; conditions: read-out: TGI; outline: as §2
[8] = biological target: Calcium/calmodulin-dependent protein kinase type II subunit alpha (Homo sapiens, UniProt Q9UQM7); assay: Inhibition of CamK2a (unknown origin)
Chain of Calcium/calmodulin-dependent protein kinase type II subunit alpha (Q9UQM7 whole entry): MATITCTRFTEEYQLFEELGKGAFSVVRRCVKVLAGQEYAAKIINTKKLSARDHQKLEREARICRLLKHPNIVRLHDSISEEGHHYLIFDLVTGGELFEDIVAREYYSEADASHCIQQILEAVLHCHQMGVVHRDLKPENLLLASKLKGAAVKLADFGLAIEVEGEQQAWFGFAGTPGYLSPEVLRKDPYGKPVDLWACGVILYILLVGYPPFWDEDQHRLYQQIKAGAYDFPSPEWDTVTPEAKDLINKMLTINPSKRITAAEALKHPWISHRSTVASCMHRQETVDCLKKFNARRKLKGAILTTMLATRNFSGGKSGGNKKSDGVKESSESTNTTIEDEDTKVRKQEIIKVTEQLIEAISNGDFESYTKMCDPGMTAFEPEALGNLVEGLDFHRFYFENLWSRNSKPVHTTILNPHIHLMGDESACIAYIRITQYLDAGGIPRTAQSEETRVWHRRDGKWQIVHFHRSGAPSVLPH

[9] = Antitumor activity against human A375.X1 cells xenografted in mouse assessed as tumor growth inhibition at 20 mg/kg, po administered every third day for 21 days in presence of 4-(2-(1H-indazol-4-yl)-6-((4-(methylsulfonyl)piperazin-1-yl)methyl)thieno[3,2-d]pyrimidin-4-yl)morpholine; format: functional; conditions: A375.X1, 504 h, time 21 day, read-out: TGI; outline: as §1
NCI-H2122 [10] = assay: Antitumor activity against human NCI-H2122 cells xenografted in mouse assessed as tumor growth inhibition at 15 mg/kg, po administered every third day for 21 days; format: functional; conditions: NCI-H2122, 504 h, time 21 day, read-out: TGI
Outline: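 Dosing was oral, every third day (Q3D) across 21 days, with single agents or the MEK plus PI3K combination in NCI-H2122 xenograft mice. Tumor volume was calculated as (L×W×W)/2 from caliper measurements. %TGI was derived from fitted-curve AUC per day relative to vehicle, with body weight monitored.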

[11] = biological target: Dual specificity mitogen-activated protein kinase kinase 7 (Homo sapiens, UniProt O14733); assay: Inhibition of MKK7beta (unknown origin)
Chain of Dual specificity mitogen-activated protein kinase kinase 7 (O14733 whole entry): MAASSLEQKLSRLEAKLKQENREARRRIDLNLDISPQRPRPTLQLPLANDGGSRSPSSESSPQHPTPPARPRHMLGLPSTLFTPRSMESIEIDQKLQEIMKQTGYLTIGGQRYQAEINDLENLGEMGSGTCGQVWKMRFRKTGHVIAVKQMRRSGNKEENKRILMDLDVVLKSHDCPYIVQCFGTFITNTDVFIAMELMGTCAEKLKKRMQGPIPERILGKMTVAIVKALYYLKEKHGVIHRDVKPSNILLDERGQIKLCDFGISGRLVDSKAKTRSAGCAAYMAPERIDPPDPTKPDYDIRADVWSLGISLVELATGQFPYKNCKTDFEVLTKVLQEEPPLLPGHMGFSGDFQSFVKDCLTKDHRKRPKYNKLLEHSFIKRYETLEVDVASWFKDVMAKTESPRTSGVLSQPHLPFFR

A2058 [12] = assay: Antitumor activity against human A2058 cells xenografted in mouse assessed as tumor growth inhibition at 6 mg/kg, po administered once a day for 21 days; format: functional; conditions: A2058, 504 h, time 21 day, read-out: TGI; outline: as §1
A2058 [13] = assay: Antitumor activity against human A2058 cells harboring BRAF V600E/PTEN deletion mutant xenografted in mouse assessed as suppression of ERK phosphorylation at 15 mg/kg, po administered every third day for 21 days and measured after 72 hrs post dose in presence of 4-(2-(1H-indazol-4-yl)-6-((4-(methylsulfonyl)piperazin-1-yl)methyl)thieno[3,2-d]pyrimidin-4-yl)morpholine by Western blot analysis; format: functional, organism-based; conditions: time 576.0 hrs
[14] = biological target: Vascular endothelial growth factor receptor 1 (Homo sapiens, UniProt P17948); assay: Inhibition of Flt1 (unknown origin)

- IC50 [2]: > 10 µM
- IC50 [3]: > 10 µM
- IC50 [4]: > 10 µM
- IC50 [5]: > 10 µM
- IC50 [6]: > 10 µM
- IC50 [8]: > 10 µM
- IC50 [11]: > 10 µM
- IC50 [14]: > 10 µM
SMILES: O=C(c1ccc(F)c(F)c1Nc1ccc(I)cc1F)N1CC(O)([C@@H]2CCCCN2)C1 [COBIMETINIB]
- inhibition in vivo at 10 mg/kg (DLD-1): 72%
- inhibition in vivo at 5 mg/kg (MX1): 26%
- Activity (Hs 294T): 60%
- inhibition in vivo at 3 mg/kg [1]: 69%
- Activity (COLO-829): inactive
- inhibition in vivo at 2.5 mg/kg (A-375): 98%
- Activity (SK-MEL-28): 60%
- inhibition in vivo at 5 mg/kg (MIA PaCa-2): 6%
- Activity (A375.X1): Dose-Dependent Effect
- inhibition in vivo at 5 mg/kg (NCI-H2122 [7]): 75%
- inhibition in vivo at 5 mg/kg (NCI-H460): 34.5%
- inhibition in vivo at 20 mg/kg [9]: 118%
- inhibition in vivo at 15 mg/kg (NCI-H2122 [10]): 71%
- inhibition in vivo at 6 mg/kg (A2058 [12]): 44%
- Activity (A2058 [13]): Active
